Assay results from ChEMBL document CHEMBL4350958, “Rational Design of Short Peptide Variants by Using Kunitzin-RE, an Amphibian-Derived Bioactivity Peptide, for Acquired Potent Broad-Spectrum Antimicrobial and Improved Therapeutic Potential of Commensalism Coinfection of Pathogens” (J Med Chem, 2019).
In brackets after ≈: the same amount, converted by molar mass.

What was measured:
Escherichia coli [1] = assay: Antibacterial activity against Escherichia coli ATCC 25922 measured after 18 to 24 hrs in presence of CaCl2; type: functional
Staphylococcus aureus [2] = assay: Antibacterial activity against Staphylococcus aureus ATCC 29213 measured after 18 to 24 hrs in presence of CaCl2; type: functional
Escherichia coli [3] = assay: Antibacterial activity against Escherichia coli ATCC 25922 measured after 18 to 24 hrs in presence of MgCl2; type: functional
Escherichia coli [4] = assay: Antibacterial activity against Escherichia coli ATCC 25922 measured after 18 to 24 hrs in presence of KCl; type: functional
Staphylococcus aureus [5] = assay: Antibacterial activity against Staphylococcus aureus ATCC 29213 measured after 18 to 24 hrs in presence of MgCl2; type: functional
Candida albicans [6] = assay: Antifungal activity against Candida albicans cgmcc2.2086 measured after 48 hrs in presence of ZnCl by broth microdilution method; type: functional
Candida albicans [7] = assay: Antifungal activity against Candida albicans cgmcc2.2086 measured after 48 hrs in presence of CaCl by broth microdilution method; type: functional
[8] = Cytotoxicity against mouse RAW264.7 cells assessed as cell viability at 2 to 64 uM measured after 18 to 24 hrs by MTT assay relative to control; type: cell-based; conditions: RAW264.7 cells, read-out: Activity
How it was run: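 MTT assay: RAW264.7 cells seeded at 1.0–2.0×10^4 per well and exposed to peptide (2–64 µM) for 18–24 h at 37 °C in 5% CO2. MTT (0.5 mg/mL) added for 4 h, formazan dissolved in DMSO, read at 570 nm. At least three independent experiments with triplicate wells.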

Escherichia coli [9] = assay: Antibacterial activity against Escherichia coli UB1005 measured after 24 hrs; type: functional
How it was run: (§1)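 Broth microdilution adapted from NCCLS. Mid-log bacteria were diluted in MHB to a final (0.5–1) × 10^5 CFU mL−1. Peptides were serially diluted in 0.2% BSA and mixed with an equal volume of cells. After 24 h at 37 °C, MIC was read at A492 as the lowest concentration inhibiting 95% of growth. At least three independent experiments, each with three technical replicates.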

[10] = tested on: Staphylococcus epidermidis; assay: Bactericidal activity against Staphylococcus epidermidis ATCC 12228 incubated for 24 hrs followed by replating on agar plate and measured after overnight incubation; type: functional; conditions: for MBC: ATCC 12228, 24 h, read-out: MBC>99.9
How it was run: (§2)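 Mid-log bacteria diluted in MHB to (0.5–1) × 10^5 CFU/mL and mixed 1:1 with peptide serially diluted in 0.2% BSA. After 24 h at 37 °C, 50 μL of each mixture was plated on agar and incubated overnight. MBC taken as the lowest concentration killing >99.9% of cells. At least three independent experiments, each with three technical replicates.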

[11] = Conformational stability in 50% trifluoro-ethyl alcohol assessed as alpha-helical structural propensity by measuring absorption spectra at minimum dichroic band at 35 uM by CD spectra analysis; type: physicochemical
How it was run: (§3)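 CD spectra from 190 to 250 nm of peptide at 35 μM in 10 mM PBS, 30 mM SDS micelles or 50% TFE, recorded in a 1.0-mm quartz cell. Ellipticity was converted to mean residue ellipticity. Three independent scans, each averaged over more than 3 runs.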

Escherichia coli [12] = assay: Bactericidal activity against Escherichia coli K88 incubated for 24 hrs followed by replating on agar plate and measured after overnight incubation; type: functional; conditions: for MBC: K88, 24 h, read-out: MBC>99.9; how it was run: as §2
Escherichia coli [13] = assay: Antibacterial activity against Escherichia coli K99 measured after 24 hrs; type: functional; how it was run: as §1
Escherichia coli [14] = assay: Antibacterial activity against Escherichia coli 078 measured after 24 hrs; type: functional; how it was run: as §1
Staphylococcus aureus [15] = assay: Antibacterial activity against Staphylococcus aureus ATCC 29213 measured after 24 hrs; type: functional
How it was run: (§4)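 Broth microdilution modified from NCCLS. Mid-log bacteria at (0.5–1) × 10^5 CFU mL−1 in MHB, mixed with peptides serially diluted in 0.2% BSA. Incubated 24 h at 37 °C, read at A492. MIC taken as lowest concentration giving 95% growth inhibition. At least three independent experiments, each with three technical replicates.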

[16] = Antibacterial activity against Salmonella pullorum ATCC 7913 measured after 24 hrs; type: functional, Salmonella enterica subsp. enterica serovar Pullorum; conditions: Salmonella enterica, ATCC 7913, 24 h; how it was run: as §1
[17] = Therapeutic index, ratio of MHC10 for hemolytic activity in human RBC to MIC95 against Staphylococcus aureus ATCC 29213; type: toxicity; conditions: human red blood cells (erythrocytes), read-out: TI
How it was run: (§5)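 Therapeutic index = MHC divided by MIC. MHC is the lowest concentration giving >10% lysis of human RBC (1 h, 37 °C, 1-128 µM, A576). MIC is 95% growth inhibition by broth microdilution: bacteria in MHB 24 h at 37 °C; Candida in MOPS-buffered RPMI 1640 at (0.5–1) × 10^3 CFU mL−1, 48 h at 28 °C.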

[18] = Therapeutic index, ratio of MHC10 for hemolytic activity in human RBC to MIC95 against methicillin-resistant Staphylococcus aureus ATCC 43300; type: toxicity; conditions: human red blood cells (erythrocytes), read-out: TI; how it was run: as §5
[19] = Therapeutic index, ratio of MHC10 for hemolytic activity in human RBC to MIC95 against Candida tropicalis cgmcc2.1975; type: toxicity; conditions: human red blood cells (erythrocytes), read-out: TI; how it was run: as §5
Staphylococcus aureus [20] = assay: Antibacterial activity against Staphylococcus aureus ATCC 29213 measured after 18 to 24 hrs in presence of FeCl3; type: functional
Staphylococcus aureus [21] = assay: Antibacterial activity against Staphylococcus aureus ATCC 25923 measured after 24 hrs; type: functional; how it was run: as §4
Staphylococcus aureus [22] = assay: Antibacterial activity against Staphylococcus aureus ATCC 29213 measured after 18 to 24 hrs in presence of NaCl; type: functional
Candida albicans [23] = assay: Antifungal activity against Candida albicans cgmcc2.2086 measured after 48 hrs in presence of NH4Cl by broth microdilution method; type: functional
[24] = Conformational stability in pH 7.4 sodium phosphate buffer assessed as absorption spectra at minimum dichroic band at 35 uM by CD spectra analysis; type: physicochemical; conditions: pH 7.4, 35 µM; how it was run: as §3
Candida albicans [25] = assay: Antifungal activity against Candida albicans cgmcc2.2086 measured after 48 hrs in presence of NaCl by broth microdilution method; type: functional
Escherichia coli [26] = assay: Antibacterial activity against Escherichia coli K88 measured after 24 hrs; type: functional; how it was run: as §1
[27] = Therapeutic index, ratio of MHC10 for hemolytic activity in human RBC to MIC95 against Escherichia coli ATCC 25922; type: toxicity; conditions: human red blood cells (erythrocytes), pooled result: one value given for 9 cell lines, strains, targets or settings, read-out: TI; how it was run: as §5
Pseudomonas aeruginosa = assay: Bactericidal activity against Pseudomonas aeruginosa ATCC 27853 incubated for 24 hrs followed by replating on agar plate and measured after overnight incubation; type: functional; how it was run: as §2

| Compound | MIC95 (Escherichia coli [1]) | MIC95 (Staphylococcus aureus [2]) | MIC95 (Escherichia coli [3]) | MIC95 (Escherichia coli [4]) | MIC95 (Staphylococcus aureus [5]) | MIC95 (Candida albicans [6]; cgmcc2.2086, 48 h) | MIC95 (Candida albicans [7]; cgmcc2.2086, 48 h) | MIC95 (Escherichia coli [9]; UB1005, 24 h) | MBC [10] | MBC (Escherichia coli [12]) | MIC95 (Escherichia coli [13]; K99, 24 h) | MIC95 (Escherichia coli [14]; Escherichia coli, 078, 24 h) | MIC95 (Staphylococcus aureus [15]; ATCC 29213, 24 h) | MIC95 [16] | MIC95 (Staphylococcus aureus [20]) | MIC95 (Staphylococcus aureus [21]; ATCC 25923, 24 h) | MIC95 (Staphylococcus aureus [22]) | MIC95 (Candida albicans [23]; cgmcc2.2086, 48 h) | MIC95 (Candida albicans [25]; cgmcc2.2086, 48 h) | MIC95 (Escherichia coli [26]; K88, 24 h) | further results |
| --- | --- | --- | --- | --- | --- | --- | --- | --- | --- | --- | --- | --- | --- | --- | --- | --- | --- | --- | --- | --- | --- |
| H-AARIILRTRFR-NH2 | > 128 µM | 64 µM | 128 µM | 32 µM | 32 µM | > 128 µM | > 128 µM | 4 µM | 32 µM | 8 µM | 4 µM | 4 µM | 16 µM | 8 µM | 16 µM | 16 µM | > 128 µM | > 128 µM | > 128 µM | 4 µM | viability at up to 64 µM [8]: 90 to 100%; Activity [11]: 208 to 222 nm; selectivity ratio [17]: 16; selectivity ratio [18]: 16; selectivity ratio [19]: 4; Wavelength of minimum CD band [24]: 200 nm; selectivity ratio [27]: 27.4 |
| GENTAMICIN | 1 µM | 4 µM | 1 µM | 1 µM | 1 µM | – | – | – | – | – | – | – | – | – | 1 µM | – | 2 µM | – | – | – | MIC95 (Candida albicans [6]): > 128 µM; MIC95 (Candida albicans [7]): > 128 µM; MIC95 (Escherichia coli [9]): 0.5 µM; MBC>99.9 [10]: 2 µM; MBC>99.9 (Escherichia coli [12]): 1 µM; MIC95 (Escherichia coli [13]): 0.5 µM; MIC95 (Escherichia coli [14]): 0.5 µM; MIC95 (Staphylococcus aureus [15]): 1 µM; MIC95 (Staphylococcus aureus [21]): 1 µM; MBC>99.9 (Pseudomonas aeruginosa): 1 µM; MIC95 (Candida albicans [23]): > 128 µM; MIC95 (Candida albicans [25]): > 128 µM; MIC95 (Escherichia coli [26]): 1 µM |
| CC(C)(O/N=C(\C(=O)N[C@@H]1C(=O)N2C(C(=O)[O-])=C(C[n+]3ccccc3)CS[C@H]12)c1csc(N)n1)C(=O)O [CEFTAZIDIME] | 2 µM | 32 µM | 2 µM | 2 µM | 16 µM | > 128 µM | > 128 µM | 1 µM (≈ 0.547 µg/mL) | 32 µM (≈ 17.5 µg/mL) | 1 µM (≈ 0.547 µg/mL) | 0.5 µM (≈ 0.273 µg/mL) | 0.5 µM (≈ 0.273 µg/mL) | 16 µM (≈ 8.75 µg/mL) | 1 µM (≈ 0.547 µg/mL) | 16 µM | 16 µM (≈ 8.75 µg/mL) | 16 µM | > 128 µM | > 128 µM | 1 µM (≈ 0.547 µg/mL) | MBC (Pseudomonas aeruginosa; ATCC 27853, 24 h, read-out: MBC>99.9): 4 µM (≈ 2.19 µg/mL) |
| H-AARIILRRRFR-NH2 | 128 µM | 128 µM | 64 µM | 64 µM | 32 µM | > 128 µM | > 128 µM | 16 µM | 32 µM | 32 µM | 8 µM | 16 µM | 16 µM | 16 µM | 16 µM | 32 µM | 128 µM | > 128 µM | > 128 µM | 16 µM | viability at up to 64 µM [8]: 90 to 100%; Activity [11]: 208 to 222 nm; selectivity ratio [17]: 13.4; selectivity ratio [18]: 13.4; selectivity ratio [19]: 3.17; Wavelength of minimum CD band [24]: 200 nm; selectivity ratio [27]: 14.8 |
